Measured values reported in ChEMBL document CHEMBL4371073, “Improvement of Aqueous Solubility of Lapatinib-Derived Analogues: Identification of a Quinolinimine Lead for Human African Trypanosomiasis Drug Development” (J Med Chem, 2019).

test: Chemical stability in 0.01 N NaOH solution at 2 mg up to 16 hrs by LC-MS analysis; format: physicochemical; conditions: not given

Compound | Stability
CN1CCCN(c2ncc(-c3ccc4/c(=N/c5cnccn5)ccn(C)c4c3)cn2)CC1 | Stable

test: Intrinsic clearance in human liver microsomes by LC-MS/MS analysis; format: ADME, Microsome; conditions: liver microsomes, read-out: CLH
Outline: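 Human liver microsomes were incubated with compound and samples analyzed by LC/MS/MS. Clint is expressed as μL/min/mg.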

Compound | microsomal CLint [µL/min/mg]
CN(CCNc1ncc(-c2ccc3c(Nc4cnccn4)ccnc3c2)cn1)C(=O)OC(C)(C)C | > 300
CN1CCN(c2ncc(-c3ccc4c(Nc5cnccn5)ccnc4c3)cn2)CC1 | 180

same assay, conditions: microsomes

Compound | Microsomal intrinsic clearance [µL/min/mg]
O=C(O)CN1CCN(c2ncc(-c3ccc4c(Nc5cnccn5)ccnc4c3)cn2)CC1 | 53
CN1CCCN(c2ncc(-c3ccc4c(N(C)c5cnccn5)ccnc4c3)cn2)CC1 | 170
CN(C)CCN(C)c1ncc(-c2ccc3c(Nc4cnccn4)ccnc3c2)cn1 | 45
c1cnc(Nc2ccnc3cc(-c4cnc(N5CCNCC5)nc4)ccc23)cn1 | 30
CN1CCN(c2ncc(-c3ccc4c(Nc5cnccn5)ccnc4c3)cn2)CC1.Cl | 160
CN1C[C@@H]2C[C@H]1CN2c1ncc(-c2ccc3c(Nc4cnccn4)ccnc3c2)cn1 | 37
CN1CCN(c2ncc(-c3ccc4c(NC5CCCCC5)ccnc4c3)cn2)CC1 | 300
CN1CCC2(CCN(c3ncc(-c4ccc5c(Nc6cnccn6)ccnc5c4)cn3)C2)C1 (stereo not drawn) | 77
CN1CCN(c2ncc(-c3ccc4c(NC5CCOCC5)ccnc4c3)cn2)CC1 | 94
CN1C[C@H]2C[C@@H]1CN2c1ncc(-c2ccc3c(Nc4cnccn4)ccnc3c2)cn1 | 41
c1cnc(Nc2ccnc3cc(-c4cnc(N5CCCCCC5)nc4)ccc23)cn1 | > 300
CCCN1CCCN(c2ncc(-c3ccc4c(Nc5cnccn5)ccnc4c3)cn2)CC1 | 300
CN1CCN(c2ncc(-c3ccc4c(NCC5CCOCC5)ccnc4c3)cn2)CC1 | 170
CCN1CCN(c2ncc(-c3ccc4c(Nc5cnccn5)ccnc4c3)cn2)CC1 | > 300
CCn1cc/c(=N\c2cnccn2)c2ccc(-c3cnc(N4CCCN(C)CC4)nc3)cc21 | 38
CN1CCN(c2ncc(-c3ccc4c(Nc5cnccn5)ccnc4c3)cn2)CC1.CS(=O)(=O)O | 170

Compound | Microsomal intrinsic clearance [µL/min/mg]
CN1CC2(CCN(c3ncc(-c4ccc5c(Nc6cnccn6)ccnc5c4)cn3)C2)C1 | 43
Cc1nccnc1Nc1ccnc2cc(-c3cnc(N4CCCN(C)CC4)nc3)ccc12 | 79
O=C(O)[C@@H]1CCCN1c1ncc(-c2ccc3c(Nc4cnccn4)ccnc3c2)cn1 | < 3
CN1CCN(c2ccc(-c3ccc4c(Nc5cnccn5)ccnc4c3)cc2)CC1 | 61
COC(=O)[C@@H]1CCCN1c1ncc(-c2ccc3c(Nc4cnccn4)ccnc3c2)cn1 | 220
NCCNc1ncc(-c2ccc3c(Nc4cnccn4)ccnc3c2)cn1 | 86
CN1CCN(c2ncc(Nc3ccc4c(Nc5cnccn5)ccnc4c3)cn2)CC1 | 46
Cc1cnc(Nc2ccnc3cc(-c4cnc(N5CCCN(C)CC5)nc4)ccc23)cn1 | 100
Cc1cncc(Nc2ccnc3cc(-c4cnc(N5CCCN(C)CC5)nc4)ccc23)n1 | 72
CCCn1cc/c(=N\c2cnccn2)c2ccc(-c3cnc(N4CCCN(C)CC4)nc3)cc21 | 51
CN1CCN(c2ncc(-c3ccc4c(Nc5cnccn5)ccnc4c3)cn2)CC1.O=C(O)CC(O)(CC(=O)O)C(=O)O | 190
COc1ccc(NC(=O)c2ccc(-c3cnc(N4CCCN(C)CC4)nc3)cc2O)cc1Cl | 24
CN1CCCN(c2ncc(-c3ccc4c(Nc5cnccn5)ccnc4c3)cn2)CC1 | 77
CN1CCN(c2ncc(-c3ccc4c(N[C@@H]5CCCC[C@H]5O)ccnc4c3)cn2)CC1 | 160
CC(C)(C)OC(=O)NCCNc1ncc(-c2ccc3c(Nc4cnccn4)ccnc3c2)cn1 | > 300
CCN1CCCN(c2ncc(-c3ccc4c(Nc5cnccn5)ccnc4c3)cn2)CC1 | 200

test: Chemical stability in 0.01 N HCl solution at 2 mg up to 16 hrs by LC-MS analysis; format: physicochemical; conditions: not given

Compound | Stability
CN1CCCN(c2ncc(-c3ccc4/c(=N/c5cnccn5)ccn(C)c4c3)cn2)CC1 | Stable

test: Stability in presence of GSH at 2.3 mg up to 24 hrs by LC-MS analysis; format: physicochemical; conditions: not given

Compound | Stability
CN1CCCN(c2ncc(-c3ccc4/c(=N/c5cnccn5)ccn(C)c4c3)cn2)CC1 | Stable

test: Stability in presence of sodium cyanide at 2.3 mg up to 24 hrs by LC-MS analysis; format: physicochemical; conditions: not given

Compound | Stability
CN1CCCN(c2ncc(-c3ccc4/c(=N/c5cnccn5)ccn(C)c4c3)cn2)CC1 | Stable
